Experimental data of several laboratories.
Compare with care: the assays were run in different laboratories.
Target: Mitogen-activated protein kinase kinase kinase 3 (MAP3K3, Homo sapiens, UniProt Q99759)
Residues used in one study (Q99759 1-626): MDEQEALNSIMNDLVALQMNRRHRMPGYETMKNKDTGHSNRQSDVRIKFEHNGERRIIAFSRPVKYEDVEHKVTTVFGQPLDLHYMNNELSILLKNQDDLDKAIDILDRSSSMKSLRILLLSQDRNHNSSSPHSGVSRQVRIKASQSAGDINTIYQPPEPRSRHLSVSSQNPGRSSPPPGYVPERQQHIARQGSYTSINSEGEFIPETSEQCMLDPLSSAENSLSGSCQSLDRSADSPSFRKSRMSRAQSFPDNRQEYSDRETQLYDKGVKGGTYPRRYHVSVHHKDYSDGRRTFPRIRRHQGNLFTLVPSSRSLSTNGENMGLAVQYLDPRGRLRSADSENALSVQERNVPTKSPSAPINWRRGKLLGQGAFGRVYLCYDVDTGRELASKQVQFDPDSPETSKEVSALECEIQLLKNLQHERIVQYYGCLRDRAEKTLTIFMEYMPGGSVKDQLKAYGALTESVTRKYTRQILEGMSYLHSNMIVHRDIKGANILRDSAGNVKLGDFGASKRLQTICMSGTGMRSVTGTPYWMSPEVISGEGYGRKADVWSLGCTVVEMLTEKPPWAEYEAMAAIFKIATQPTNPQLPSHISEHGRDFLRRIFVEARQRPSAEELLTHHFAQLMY

| Structure (SMILES) | effect on | method | concentration | remaining binding |
| --- | --- | --- | --- | --- |
| C[C@H]1CCN(c2nccc(-c3cnn4ncccc34)n2)C1 | binding |  | 1 µM | 59% |
| COc1ccc2c(O[C@@H]3C[C@H]4C(=O)N[C@]5(C(=O)O)CC5/C=C\CCCCC[C@H](NC(=O)OC5CCCC5)C(=O)N4C3)cc(-c3csc(NC(=O)C(C)C)n3)nc2c1C (stereo partly shown) | cell-free assay | competition with immobilised ligand | 1 µM | 79% |
| CN(C)c1ncc(F)c(-c2cnn3ncccc23)n1 | binding |  | 1 µM | 90% |
| C[C@@H](c1cccc(C#N)c1)n1cc(Cl)cc(C(N)=O)c1=N | cell-free assay | competition with immobilised ligand | 1 µM | 95% |
| COc1cnc(Nc2cccc(S(N)(=O)=O)c2)nc1N1CCN(c2ccccc2)CC1 | binding | competition with immobilised ligand | 1 µM | 82% |
| O=C(NCC1CCOCC1)c1n[nH]cc1NC(=O)c1c(F)cccc1F | binding | competition with immobilised ligand | 1 µM | 96% |
| CCN1CCN(Cc2ccc(C(=O)Nc3ccc(C)c(Oc4ccc5c(c4)CC(=O)N5)c3)cc2C(F)(F)F)CC1 | binding | competition with immobilised ligand | 1 µM | 100% |
| FC(F)(F)Oc1cccc(-c2cnc3ccc(-c4ccncc4)nn23)c1 | cell-free assay | competition with immobilised ligand | 5 µM | 51% |
| O=C(NCCCN1CCOCC1)c1ccc(Nc2ncc(Cl)c(-c3ccc(Cl)s3)n2)cc1 | binding | competition with immobilised ligand | 1 µM | 3.6% |
| Cc1cnn2ncc(-c3ccnc(N(C)C)n3)c2c1 | binding |  | 1 µM | 47% |
| C[C@@H]1CN(c2cc(-c3nn(C)c4ccc(OC5(C)CC5)cc34)ncn2)C[C@H](C)O1 | cell-free assay | competition with immobilised ligand | 1 µM | 90% |
| N[C@@H]1CCN(c2nccc(-c3cnn4ncccc34)n2)C1 | binding |  | 1 µM | 100% |
| Cc1cnc(Nc2ccc(C(=O)N3CCC(N4CCCC4)CC3)cc2)nc1-c1cc2ccccc2s1 | binding | competition with immobilised ligand | 1 µM | 19% |
| C[C@@H](c1ccc(-n2cnc3c(N)ncnc32)cc1)N1CCc2nn(C)c(Cc3ccccc3)c2C1=O | binding | competition with immobilised ligand | 0.1 µM | 79% |
| Nc1ncc2c(n1)-c1c([nH]c3ccc(C#CC4CC4)cc13)CCCC2 | binding | competition with immobilised ligand | 1 µM | 89% |
| CN(c1nccc(-c2cnn3ncccc23)n1)C1CC1 | binding |  | 1 µM | 100% |
| CC(=O)N1CCC(c2ccc(C(=O)NC(=N)N)cc2C(F)(F)F)CC1 | cell-free assay | competition with immobilised ligand | 1 µM | 90% |
| O=C(c1ccc(Nc2ncc(Cl)c(-c3ccc(Cl)s3)n2)cc1)N1CCC(N2CCCC2)CC1 | binding | competition with immobilised ligand | 1 µM | 6.3% |
| CC(=O)Nc1c(C(C)=O)c(=O)n(C)c2nc(-c3ccc(Cl)cc3Cl)c(-c3ccc(Cl)cc3)cc12 | cell-free assay | competition with immobilised ligand | 1 µM | 100% |
| CNC(=O)[C@@H]1CC[C@@H](n2c(-c3ccc4cnccc4c3)nc3ccc(C(=O)NCc4cccc(C(N)=O)c4)cc32)C1 | binding | competition with immobilised ligand | 1 µM | 100% |
| O=C(N1CCS(=O)(=O)CC1)N1C[C@H](c2ccc(OC(F)(F)F)cc2)C[C@H](c2nc(C3CC3)no2)C1 | cell-free assay | competition with immobilised ligand | 1 µM | 100% |
| CN(C)c1nccc(-c2cnn3ncccc23)n1 | binding |  | 1 µM | 100% |
